Experiment [1] has as its system Plasmodium vinckei. Nature of the experiment: Antimalarial activity against Plasmodium vinckei 279BY infected in Swiss mice (Mus musculus) dosed perorally for 4 consecutive days. The class given is functional. To be noted: ip, in the assay text read “dosed intraperitoneally” for “dosed perorally”. Put shortly: (§1)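 Female Swiss mice infected with P. vinckei petteri 279BY on day 0. Dosing once daily on days 1–4 post infection, ip or po as given in each line, n = 3 per dose. Parasitemia measured on day 5 and expressed as decrease relative to untreated control. ED50 derived from the dose series.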

Experiment [2] relates to Plasmodium vinckei. Nature of the experiment: Antimalarial activity against Plasmodium vinckei 279BY infected in Swiss mice (Mus musculus) assessed as reduction in parasitemia at 180 mg/kg, po. The class given is functional. Also noted: scale not given: the % may be the effect or the level left. In outline:
as §1

The subject of another experiment is Plasmodium falciparum. Nature of the experiment: Antimalarial activity against Plasmodium falciparum. Format: functional, organism-based. In outline:
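Chloroquine-sensitive Nigerian strain of P. falciparum; inhibition of in vitro growth; IC50 taken as the mean of at least two independent experiments, each run in duplicate.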

Experiment [3] concerns Plasmodium vinckei. Nature of the experiment: Antimalarial activity against Plasmodium vinckei 279BY infected in Swiss mice (Mus musculus) assessed as reduction in parasitemia at 5 mg/kg, intraperitoneally. To be noted: route intraperitoneal. The class given is functional. Also noted: scale not given: the % may be the effect or the level left. In outline:
as §1

Here are results for 17 compounds from ChEMBL document CHEMBL1255542, “Reverse-benzamidine antimalarial agents: design, synthesis, and biological evaluation” (Bioorg Med Chem Lett, 2010).

For orientation: ED50 means the dose at which the effect has come halfway, by size or by number of responders. The term IC50 denotes the midpoint of a concentration-inhibition curve.

Turning to `COc1cc(OC)cc(C(=N)NCCCCCCCCCCCCNC(=N)c2cc(OC)cc(OC)c2)c1.Cl.Cl`, the ED50 in the experiment with Plasmodium vinckei [1] worked out at 5 mg/kg. The Activity in the experiment on Plasmodium vinckei [2] came to 20%. In addition, 39 nM corresponded to half-maximal inhibition in the experiment with Plasmodium falciparum (IC50).
On to `Cl.Cl.NC(=O)NCCCCCCCCCCCCNC(N)=O`, for which, in the experiment with Plasmodium vinckei [1], it took a dose of 8.5 mg/kg to reach the 50% effect level (ED50). Moreover, the IC50 with Plasmodium falciparum is 9.15 nM.
Regarding `Cl.Cl.N=C(NCCCCCCCCCCCCNC(=N)c1ccc(N)cc1)c1ccc(N)cc1`, in the experiment on Plasmodium vinckei [1], the ED50 turned out to be 2.2 mg/kg. In addition, the Activity with Plasmodium vinckei [2] came out at 58%. In the experiment with Plasmodium falciparum, this compound returned a half-maximal inhibitory concentration (IC50) of 14 nM.
With `Cl.Cl.N=C(NCCCCCCCCCCCCNC(=N)c1ccccc1)c1ccccc1`, the ED50 with Plasmodium vinckei [1] was above 10 mg/kg. The IC50 in the experiment on Plasmodium falciparum is 13.5 nM.
On to `N=C(NCCCCCCCCCCCCNC(=N)c1ccc([N+](=O)[O-])cc1)c1ccc([N+](=O)[O-])cc1`, for which the IC50 with Plasmodium falciparum was determined as 520 nM.
The compound `CCC(=N)NCCCCCCCCCCCCNC(=N)CC.Cl.Cl` gave an ED50 in the experiment with Plasmodium vinckei [1] above 10 mg/kg. Also, half-maximal inhibition in the experiment on Plasmodium falciparum (IC50) was put at 18 nM.
The corresponding values for `Cc1ccc(C(=N)NCCCCCCCCCCCCNC(=N)c2ccc(C)cc2)cc1.Cl.Cl` are 3.1 mg/kg and 10 nM.
The corresponding values for `Cl.Cl.N=C(NCCCCCCCCCCCCNC(=N)c1ccc2c(c1)OCO2)c1ccc2c(c1)OCO2` are 12 mg/kg and 55.5 nM.
`CC(=N)NCCCCCCCCCCCCNC(C)=N.Cl.Cl` yielded a 50% effective dose (ED50) in the experiment on Plasmodium vinckei [1] of 3.1 mg/kg.
In the experiment with Plasmodium falciparum, `N=C(NCCCCCCCCCCCCNC(=N)c1ccco1)c1ccco1` yielded an IC50 of 715 nM.
The same measure, in the same setting: with `N=C(NCCCCCCCCCCCCNC(=N)c1ccc(C(F)(F)F)cc1)c1ccc(C(F)(F)F)cc1` the figure was 455 nM.
`COc1cccc(C(=N)NCCCCCCCCCCCCNC(=N)c2cccc(OC)c2)c1.Cl.Cl`: the 50% effect level with Plasmodium vinckei [1] (ED50) was put at a dose of 5 mg/kg. In the experiment on Plasmodium vinckei [2], the Activity came to 42%. Further, half-maximal inhibition in the experiment on Plasmodium falciparum (IC50) was put at 6.6 nM.
In the experiment with Plasmodium vinckei [1], `COc1ccc(C(=N)NCCCCCCCCCCCCNC(=N)c2ccc(OC)c(OC)c2)cc1OC.Cl.Cl` came in with an ED50 above 5 mg/kg. Besides, in the experiment on Plasmodium vinckei [3], the Activity stood at 40%. The compound further displayed an IC50 in the experiment on Plasmodium falciparum of 6.7 nM.
As to `COc1ccccc1C(=N)NCCCCCCCCCCCCNC(=N)c1ccccc1OC.Cl.Cl`, it took a dose of 12 mg/kg to reach the 50% effect level in the experiment with Plasmodium vinckei [1] (ED50). For the same compound, the IC50 in the experiment on Plasmodium falciparum worked out at 24.5 nM.
The corresponding values for `CC(C)C(=N)NCCCCCCCCCCCCNC(=N)C(C)C.Cl.Cl` are 7 mg/kg and 10.2 nM.
`Cl.Cl.N=C(NCCCCCCCCCCCCNC(=N)C1CC1)C1CC1` came in with a median effective dose (ED50) in the experiment on Plasmodium vinckei [1] of 5 mg/kg. Also, half-maximal inhibition in the experiment on Plasmodium falciparum (IC50) required 16 nM.
The corresponding values for `COc1ccc(C(=N)NCCCCCCCCCCCCNC(=N)c2ccc(OC)cc2)cc1.Cl.Cl` are above 20 mg/kg and 26.5 nM.
